From ChEMBL document CHEMBL4014343 (J Med Chem, 2017)
In brackets after ≈: the same amount, converted by molar mass.

Assays:
[1] = Solubility of the compound in water by spectrophotometric method; format: physicochemical
Procedure, shortened: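 Ethanol standard solutions define absorbance maxima; aqueous solubility then quantified spectrophotometrically at that maximum by calibration.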

MCF7 = experiment: Antiproliferative activity against human MCF7 cells after 3 days by SRB assay; format: functional, cell-based; conditions: Homo sapiens, MCF7, 72 h
[2] = target: Glycogen synthase kinase-3 beta (Homo sapiens, UniProt P49841); experiment: Inhibition of recombinant GSK3beta (unknown origin) after 10 mins in presence of [gamma32P]ATP by beta counting method
Glycogen synthase kinase-3 beta, sequence (P49841 whole entry): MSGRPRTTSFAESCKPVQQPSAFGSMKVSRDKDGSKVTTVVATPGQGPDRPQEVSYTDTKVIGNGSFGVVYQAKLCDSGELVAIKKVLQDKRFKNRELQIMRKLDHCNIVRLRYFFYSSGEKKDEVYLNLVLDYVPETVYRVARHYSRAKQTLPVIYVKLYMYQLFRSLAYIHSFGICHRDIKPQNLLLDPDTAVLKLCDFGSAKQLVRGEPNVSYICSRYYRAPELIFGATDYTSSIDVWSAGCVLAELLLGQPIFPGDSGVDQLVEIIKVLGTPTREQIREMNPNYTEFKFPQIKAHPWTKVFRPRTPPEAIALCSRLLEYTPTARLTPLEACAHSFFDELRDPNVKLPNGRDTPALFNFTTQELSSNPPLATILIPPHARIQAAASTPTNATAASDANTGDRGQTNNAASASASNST
Procedure, shortened: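 Recombinant kinase with 0.4 μCi [γ-32P]ATP per vial, 10 min at 30 °C; spotted on P81 paper, washed in 0.75% phosphoric acid, counted by β-scintillation. IC50 by linear regression versus solvent control; duplicates, ≥3 independent experiments.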

CDK6/cyclin D3 = CDK6/cyclin D3 (Homo sapiens, UniProt Q00534); experiment: Inhibition of full length human N-terminal His6-tagged CDK6/N-terminal GST-tagged CyclinD3 expressed in sf21 cells after 10 mins in presence of [gamma32P]ATP by beta counting method
CDK6/cyclin D3, sequence (P30281 whole entry): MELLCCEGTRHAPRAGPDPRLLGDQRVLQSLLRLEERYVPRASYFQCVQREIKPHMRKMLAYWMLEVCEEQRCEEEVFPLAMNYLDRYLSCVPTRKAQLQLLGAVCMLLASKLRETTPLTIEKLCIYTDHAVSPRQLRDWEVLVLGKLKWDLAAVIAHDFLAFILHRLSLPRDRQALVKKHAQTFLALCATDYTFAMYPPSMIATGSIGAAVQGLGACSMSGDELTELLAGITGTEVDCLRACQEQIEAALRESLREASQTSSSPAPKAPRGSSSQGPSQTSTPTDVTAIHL
CDK6/cyclin D3, sequence (Q00534 whole entry): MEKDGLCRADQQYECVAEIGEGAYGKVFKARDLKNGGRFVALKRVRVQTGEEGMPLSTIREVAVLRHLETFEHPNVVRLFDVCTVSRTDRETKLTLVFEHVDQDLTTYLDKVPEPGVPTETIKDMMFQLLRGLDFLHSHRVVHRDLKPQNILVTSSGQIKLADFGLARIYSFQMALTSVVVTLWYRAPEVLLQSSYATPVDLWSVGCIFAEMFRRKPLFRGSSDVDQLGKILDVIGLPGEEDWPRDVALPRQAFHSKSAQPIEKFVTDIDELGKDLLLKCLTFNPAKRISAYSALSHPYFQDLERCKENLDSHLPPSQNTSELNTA

[3] = Antiproliferative activity against human LXFL 529L cells after 3 days by SRB assay; format: functional, cell-based
[4] = target: Cyclin-dependent kinase 1/cyclin B1 (Homo sapiens, UniProt P06493); experiment: Inhibition of full length human C-terminal His6-tagged CDK1/N-terminal GST-tagged CyclinB expressed in baculovirus infected sf21 cells after 10 mins in presence of [gamma32P]ATP by beta counting method; format: cell-based
Cyclin-dependent kinase 1/cyclin B1, sequence (P06493 whole entry): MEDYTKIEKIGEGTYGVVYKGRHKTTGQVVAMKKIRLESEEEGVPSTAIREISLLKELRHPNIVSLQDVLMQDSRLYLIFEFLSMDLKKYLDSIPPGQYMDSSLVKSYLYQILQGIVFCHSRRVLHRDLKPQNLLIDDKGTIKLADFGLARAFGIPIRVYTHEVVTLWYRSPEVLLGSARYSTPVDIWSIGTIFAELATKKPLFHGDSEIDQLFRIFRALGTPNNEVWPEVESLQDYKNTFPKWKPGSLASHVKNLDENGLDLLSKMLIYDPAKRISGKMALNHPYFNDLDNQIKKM
Cyclin-dependent kinase 1/cyclin B1, sequence (P14635 whole entry, further chain): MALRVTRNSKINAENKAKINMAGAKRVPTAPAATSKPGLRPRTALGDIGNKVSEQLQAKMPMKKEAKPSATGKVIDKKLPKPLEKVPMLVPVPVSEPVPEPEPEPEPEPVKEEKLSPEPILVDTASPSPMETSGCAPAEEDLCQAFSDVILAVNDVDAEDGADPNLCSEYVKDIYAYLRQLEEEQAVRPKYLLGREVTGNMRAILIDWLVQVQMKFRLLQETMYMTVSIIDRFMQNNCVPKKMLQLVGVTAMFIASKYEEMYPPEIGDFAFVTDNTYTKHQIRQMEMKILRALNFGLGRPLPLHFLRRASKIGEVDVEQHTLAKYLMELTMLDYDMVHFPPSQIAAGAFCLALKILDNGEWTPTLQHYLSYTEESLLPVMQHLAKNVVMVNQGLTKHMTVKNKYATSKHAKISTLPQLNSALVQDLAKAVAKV

[5] = target: Cyclin-dependent kinase 2/cyclin E1 (Homo sapiens, UniProt P24941); experiment: Inhibition of full length human C-terminal His6-tagged CDK2/N-terminal GST-tagged CyclinE expressed in baculovirus infected sf21 cells after 10 mins in presence of [gamma32P]ATP by beta counting method
CDK2/Cyclin A2 = CDK2/Cyclin A2 (Homo sapiens, UniProt P24941); experiment: Inhibition of full length human C-terminal His6-tagged CDK2/N-terminal GST-tagged CyclinA expressed in baculovirus infected sf21 cells after 10 mins in presence of [gamma32P]ATP by beta counting method

| solubility [1] | IC50 (MCF7) | Compound | IC50 ([3]; Homo sapiens, LXFL 529L, 72 h) | further results |
| --- | --- | --- | --- | --- |
| 7.3 µg/mL (≈ 26.2 µM) | 10.7 µM | O=C1Nc2ccccc2/C1=C1/Nc2ccc(O)cc2C1=O |  |  |
|  | 6 µM | COc1ccc2c(c1)C(=O)/C(=C1/C(=O)Nc3ccc(OC)cc31)N2 |  |  |
| 2 µg/mL (≈ 4.02 µM) | 1.5 µM | Cc1ccc2c(c1)/C(=C1/Nc3ccccc3/C1=N\OCCO[C@@H]1O[C@H](CO)[C@@H](O)[C@H](O)[C@H]1O)C(=O)N2 | 2 µM | IC50 [2]: 0.29 µM; IC50 (CDK6/cyclin D3): 1.65 µM; IC50 [4]: > 10 µM; IC50 [5]: 0.92 µM; IC50 (CDK2/Cyclin A2): 9.3 µM |
| 0.1 µg/mL (≈ 0.286 µM) |  | O=C1Nc2ccccc2/C1=C1/Nc2ccccc2/C1=N\OCCCCO | 2.6 µM |  |
| 5 µg/mL (≈ 10 µM) |  | O=C1Nc2ccc(O)cc2/C1=C1/Nc2ccccc2/C1=N\OCCO[C@@H]1O[C@H](CO)[C@@H](O)[C@H](O)[C@H]1O | 1.2 µM |  |
| 0.6 µg/mL (≈ 1.71 µM) | > 100 µM | O=C1Nc2ccc(C(=O)O)cc2/C1=C1/Nc2ccc(C(=O)O)cc2C1=O |  |  |
| 23.9 µg/mL (≈ 61.5 µM) | 17.9 µM | CN1CCN(C(=O)c2ccc3c(c2)C(=O)/C(=C2/C(=O)Nc4ccccc42)N3)CC1 |  |  |
|  |  | COc1ccc2c(c1)/C(=C1/Nc3ccccc3/C1=N\O)C(=O)N2 |  | IC50 [2]: 0.09 µM; IC50 (CDK6/cyclin D3): 0.16 µM; IC50 [4]: 0.91 µM; IC50 [5]: 0.054 µM; IC50 (CDK2/Cyclin A2): 0.21 µM |
| 1.4 µg/mL (≈ 3.19 µM) |  | CN(C)c1ccc(NCCO/N=C2/C(=C3/C(=O)Nc4ccccc43)Nc3ccccc32)cc1 | 5.1 µM |  |
|  | 0.025 µM | CC(C)C[C@H](NC(=O)[C@H](Cc1ccccc1)NC(=O)c1cnccn1)B(O)O [BORTEZOMIB] |  |  |
|  |  | CCO/N=C1/C(=C2/C(=O)Nc3ccccc32)Nc2ccccc21 | 7.6 µM |  |
| 3 µg/mL (≈ 8.21 µM) |  | O=C1Nc2ccccc2/C1=C1/Nc2ccccc2/C1=N\OCCC(O)CO (stereo not drawn) | 0.65 µM | IC50 [5]: 0.23 µM |
| < 1 µg/mL |  | O=C1Nc2ccccc2/C1=C1/Nc2ccc(C(=O)O)cc2/C1=N\O |  |  |
| < 0.1 µg/mL |  | O=C1Nc2ccccc2/C1=C1/Nc2ccc([N+](=O)[O-])cc2C1=O |  |  |
| 4.2 µg/mL (≈ 8.76 µM) | 10 µM | CN1CCN(c2ccc(NC(=O)c3ccc4c(c3)C(=O)/C(=C3/C(=O)Nc5ccccc53)N4)cc2)CC1 |  |  |
| 30 µg/mL (≈ 62.1 µM) |  | O=C1Nc2ccccc2/C1=C1/Nc2ccccc2/C1=N\OCCO[C@@H]1O[C@H](CO)[C@@H](O)[C@H](O)[C@H]1O |  | IC50 [2]: 0.81 µM; IC50 (CDK6/cyclin D3): 1.35 µM; IC50 [4]: > 10 µM; IC50 [5]: 1.7 µM; IC50 (CDK2/Cyclin A2): ≥ 10 µM |
| 2 µg/mL (≈ 5.27 µM) |  | O=C1Nc2ccccc2/C1=C1/Nc2ccccc2/C1=N\OCCCC(O)CO (stereo not drawn) | 0.56 µM |  |
|  | 7.6 µM | Nc1ccc2c(c1)C(=O)/C(=C1/C(=O)Nc3ccccc31)N2 |  |  |
| 50 µg/mL (≈ 131 µM) | 0.3 µM | COc1ccc2c(c1)/C(=C1/Nc3ccccc3/C1=N\OCC(O)CO)C(=O)N2 (stereo not drawn) | 0.53 µM | IC50 [5]: 0.043 µM |
| 278 µg/mL (≈ 908 µM) |  | O=C1Nc2ccccc2/C1=C1/Nc2ccc(C(=O)O)cc2C1=O |  |  |
| 400 µg/mL (≈ 923 µM) |  | COc1ccc2c(c1)/C(=C1/Nc3ccccc3/C1=N\OCCN1CCN(C)CC1)C(=O)N2 | 1.2 µM |  |
| 16.1 µg/mL (≈ 42.8 µM) | 5.43 µM | CN(C)CCNC(=O)c1ccc2c(c1)C(=O)/C(=C1/C(=O)Nc3ccccc31)N2 |  |  |
| 2.7 µg/mL (≈ 9.21 µM) | 3.6 µM | O=C1Nc2ccccc2/C1=C1/Nc2ccc(O)cc2/C1=N\O |  |  |
| 50 µg/mL (≈ 97.4 µM) | 0.7 µM | COc1ccc2c(c1)/C(=C1\Nc3ccccc3\C1=N/OCCO[C@@H]1O[C@H](CO)[C@@H](O)[C@H](O)[C@H]1O)C(=O)N2 | 1.1 µM | IC50 [2]: 0.1 µM; IC50 (CDK6/cyclin D3): 0.41 µM; IC50 [4]: 5.58 µM; IC50 [5]: 0.09 µM; IC50 (CDK2/Cyclin A2): 0.84 µM |
| > 25000 µg/mL | 0.89 µM | COc1ccc2c(c1)/C(=C1/Nc3ccccc3/C1=N\OCCN1CCN(C)CC1)C(=O)N2.Cl |  |  |

| Compound | solubility [1] | IC50 (MCF7) | IC50 ([3]; Homo sapiens, LXFL 529L, 72 h) | further results |
| --- | --- | --- | --- | --- |
| CN1CCN(CCO/N=C2/C(=C3/C(=O)Nc4ccccc43)Nc3ccccc32)CC1 | 2 µg/mL (≈ 4.96 µM) | 0.8 µM |  | IC50 ([3]; lxfl 529l): 0.86 µM |
